pIC50: −log10 of the molar value. Activity calls are given as the source filed them. No cut-off for these calls is given here. Bounds are passed on as bounds.

Consider eight molecules from ChEMBL document CHEMBL4385662, “Anti-tubercular activity of novel 4-anilinoquinolines and 4-anilinoquinazolines” (Bioorg Med Chem Lett, 2019).

Test [1] in a line: cells. The class given is ADME, cell-based. To be noted: Homo sapiens, WS1, 48 h.
The subject of test [2] is Mycobacterium tuberculosis. Put plainly: Anti-tubercular activity against Mycobacterium tuberculosis H37Rv expressing LuxABCDE assessed as relative luminescence by measuring ratio of RLU (test compound)/RLU(no compound) at 1.25 uM by luminescence based assay. The class given is functional.
Test [3] concerns Mycobacterium tuberculosis. Kind of test: Anti-tubercular activity against Mycobacterium tuberculosis H37Rv expressing LuxABCDE assessed as relative luminescence by measuring ratio of RLU (test compound)/RLU(no compound) at 2.5 uM by luminescence based assay. The class given is functional.
Test [4] deals with Mycobacterium tuberculosis. Put plainly: Anti-tubercular activity against Mycobacterium tuberculosis H37Rv expressing LuxABCDE assessed as relative luminescence by measuring ratio of RLU (test compound)/RLU(no compound) at 5 uM by luminescence based assay. The class given is functional.
Test [5] concerns Mycobacterium tuberculosis. Kind of test: Anti-tubercular activity against Mycobacterium tuberculosis H37Rv expressing LuxABCDE assessed as relative luminescence by measuring ratio of RLU (test compound)/RLU(no compound) at 10 uM by luminescence based assay. The class given is functional.
In test [6] the test system is Mycobacterium tuberculosis. Kind of test: Anti-tubercular activity against Mycobacterium tuberculosis H37Rv expressing LuxABCDE assessed as relative luminescence by measuring ratio of RLU (test compound)/RLU(no compound) at 20 uM by luminescence based assay. The class given is functional.
Test [7] has as its system Mycobacterium tuberculosis. Put plainly: Anti-tubercular activity against Mycobacterium tuberculosis H37Rv expressing LuxABCDE assessed as reduction in microbial growth by luminescence based assay. The class given is functional. The procedure, abridged:
(§1)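 Growth inhibition was assessed by two assays. […] Values are the mean of 3 biological replicates with standard deviation.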

For test [8], the system named is Mycobacterium tuberculosis. Put plainly: Anti-tubercular activity against Mycobacterium tuberculosis H37Rv expressing LuxABCDE assessed as reduction in microbial growth at 5 uM by luminescence based assay relative to control. The class given is functional. To be noted: read-out: GI. The method in brief: as §1
In test [9] the test system is Mycobacterium tuberculosis. Put plainly: Anti-tubercular activity against Mycobacterium tuberculosis H37Rv expressing LuxABCDE assessed as reduction in microbial growth at 20 uM by luminescence based assay relative to control. The class given is functional. The following applies: read-out: GI. The procedure, abridged:
as §1

Test [10] has as its system Mycobacterium tuberculosis. Put plainly: Anti-tubercular activity against Mycobacterium tuberculosis H37Rv expressing LuxABCDE assessed as relative luminescence by measuring ratio of RLU (test compound)/RLU(no compound) at 0.625 uM by luminescence based assay. The class given is functional, organism-based.
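Throughout, for pIC50: cell viability loss read out with alamar blue dye, IC50 being the concentration cutting viability by half.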

Consider `COc1cc2nccc(Nc3ccc(OCc4ccc(C)cc4)cc3)c2cc1OC`, for which the pIC50 – broadly, the IC50 on a negative log10 scale, so that one unit is a factor of ten – in test [1] was 5.27. Also, the Ratio in [2] is listed as 0.43; in test [3], 0.17; in [4], 0.1; in test [5], 0.08; in test [6] it was 0.09. In addition, in test [7], the MIC90 (as a rule, an inhibitory concentration at the 90% level, which refers to growth in some studies and to a panel of isolates in others) was 0.63 to 1.25 µM. Besides, the inhibition of growth at 5 µM in test [8] was found to be 98%. In addition, the inhibition of growth at 20 µM in test [9] was found to be 98%.
`Oc1ccc2ncnc(Nc3ccc(OCc4ccccc4F)cc3)c2c1` gave a pIC50 in test [1] of 4.55. The Ratio came to 0.89 in test [2]; 0.82 in [3]; 0.63 in test [4]; 0.46 in test [5]; 0.28 in test [6]. Besides, in test [10], the result was inactive.
In the case of `Oc1ccc2ncnc(Nc3ccc(OCc4ccc(F)cc4)cc3)c2c1`, the pIC50 in test [1] is under 4.00. In addition, the Ratio in test [2] is reported as 0.86; in test [3], 0.76; in test [4] it was 0.64; in test [5], 0.44; in test [6], 0.32. For the same molecule, the result in test [10] was inactive.
In test [1], `Oc1cc2ncnc(Nc3ccc(OCc4ccccc4)cc3)c2cc1O` had a pIC50 of 5.06. The Ratio in [2] was 0.95; in [3], 0.93; in test [4] it was 0.91; in [5] it was 0.76; in test [6], 0.69. Besides, the result in [10] was inactive.
`COc1cc2ncnc(Nc3ccc(OCc4ccccc4)cc3)c2cc1OC` gave a pIC50 in test [1] of under 4.00. Besides, the Ratio is 1.04 in test [2]; 1.04 in test [3]; 0.83 in test [4]; 0.77 in test [5]; 0.6 in test [6]. The outcome in test [10] was inactive.
In test [1], `COc1ccc2c(Nc3ccc(OCc4ccccc4)cc3)ncnc2c1` showed a pIC50 of under 4.00. The Ratio in test [2] was 1.05; in test [3], 1.12; in [4], 0.99; in test [5], 0.87; in [6] it was 0.64. The outcome in test [10] was inactive.
For `Oc1ccc2ncnc(Nc3ccc(OCc4cccc(F)c4)cc3)c2c1`, the pIC50 in test [1] is 4.92. Also, the Ratio amounted to 0.76 in [2]; 0.64 in test [3]; 0.49 in [4]; 0.39 in test [5]; 0.25 in test [6]. Besides, in test [10], the outcome was inactive.
`Oc1ccc2c(Nc3ccc(OCc4ccccc4)cc3)ncnc2c1` had a pIC50 in test [1] of under 4.00. The Ratio came to 0.9 in [2]; 0.9 in [3]; 0.89 in [4]; 0.88 in test [5]; 0.89 in test [6]. For the same molecule, in test [10], the result was inactive.
